Reference: ChEMBL document CHEMBL1143813, “Assessment and continued validation of the malaria SYBR green I-based fluorescence assay for use in malaria drug screening” (Antimicrob Agents Chemother, 2007)
≈ marks a conversion by molar mass, not a printed value.

Legend:
Assay type in all cases: functional, organism-based
Plasmodium falciparum [1] = assay: (§1) In vitro antimalarial activity against Plasmodium falciparum W2 after 72 hrs in SYBR green fluorescence assay; conditions: W2, 72 h
In short: (§2)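 P. falciparum D6 or W2 at late-ring/early-trophozoite stage, conditioned 3–4 days in the test medium (TCM, TCMA with Albumax I in place of plasma, FAF folic acid/pABA-free, or FAFA). Cultured 72 h at 37°C (5% CO₂, 5% O₂, N₂) with 11 twofold drug dilutions, 1% parasitemia, 2% hematocrit. SYBR green I lysis buffer added, 1 h at room temperature, RFU read. Plate-edge wells excluded.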

Plasmodium falciparum [2] = assay: as §1; conditions: W2, 72 h; remark: listed apart in the source
Plasmodium falciparum [3] = assay: (§3) In vitro antimalarial activity against Plasmodium falciparum D6 after 72 hrs in SYBR green fluorescence assay; conditions: D6, 72 h; in short: as §2
Plasmodium falciparum [4] = assay: as §1; conditions: W2, 72 h; remark: listed apart in the source
Plasmodium falciparum [5] = assay: Antimalarial activity against Plasmodium falciparum D6 as reduced [3H]hypoxanthine uptake after 72 hrs
Plasmodium falciparum [6] = assay: Antimalarial activity against Plasmodium falciparum W2 as reduced [3H]hypoxanthine uptake after 72 hrs
Plasmodium falciparum [7] = assay: as §3; conditions: D6, 72 h; in short: as §2; remark: listed apart in the source
Plasmodium falciparum [8] = assay: In vitro antimalarial activity against Plasmodium falciparum D6 after 72 hrs by SYBR green fluorescence assay; conditions: D6, 72 h; in short: as §2
Plasmodium falciparum [9] = assay: In vitro antimalarial activity against Plasmodium falciparum W2 after 72 hrs by SYBR green fluorescence assay; conditions: W2, 72 h; in short: as §2
Plasmodium falciparum [10] = assay: as §3; conditions: D6, 72 h; in short: as §2; remark: listed apart in the source

SMILES | IC50 (Plasmodium falciparum [1]) | IC50 (Plasmodium falciparum [2]) | IC50 (Plasmodium falciparum [3]) | IC50 (Plasmodium falciparum [4]) | IC50 (Plasmodium falciparum [5]) | IC50 (Plasmodium falciparum [6]) | IC50 (Plasmodium falciparum [7]) | IC50 (Plasmodium falciparum [8]) | IC50 (Plasmodium falciparum [9]) | IC50 (Plasmodium falciparum [10])
C[C@@H]1CC[C@H]2[C@@H](C)C(=O)O[C@@H]3O[C@@]4(C)CC[C@@H]1[C@]32OO4 [ARTEMISININ] | 1 ng/mL (≈ 0.00354 µM) | 1.2 ng/mL (≈ 0.00425 µM) | 1.6 ng/mL (≈ 0.00567 µM) | 1.1 ng/mL (≈ 0.0039 µM) | 2.4 ng/mL (≈ 0.0085 µM) | 1.7 ng/mL (≈ 0.00602 µM) | 1.25 ng/mL (≈ 0.00443 µM) | – | – | –
CC[C@H]1OC(=O)[C@H](C)[C@@H](O[C@H]2C[C@@](C)(OC)[C@@H](O)[C@H](C)O2)[C@H](C)[C@@H](O[C@@H]2O[C@H](C)C[C@H](N(C)C)[C@H]2O)[C@](C)(O)C[C@@H](C)CN(C)[C@H](C)[C@@H](O)[C@]1(C)O [AZITHROMYCIN] | 1620 ng/mL (≈ 2.17 µM) | 1850 ng/mL (≈ 2.47 µM) | 14400 ng/mL (≈ 19.2 µM) | 4490 ng/mL (≈ 5.99 µM) | 3750 ng/mL (≈ 5 µM) | 5500 ng/mL (≈ 7.34 µM) | 10100 ng/mL (≈ 13.5 µM) | 15300 ng/mL (≈ 20.4 µM) | 2730 ng/mL (≈ 3.65 µM) | 10100 ng/mL (≈ 13.4 µM)
Nc1ccc(S(=O)(=O)c2ccc(N)cc2)cc1 [DAPSONE] | – | 156 ng/mL (≈ 0.629 µM) | 10.2 ng/mL (≈ 0.0411 µM) | 242 ng/mL (≈ 0.973 µM) | 2.9 ng/mL (≈ 0.0117 µM) | 124 ng/mL (≈ 0.5 µM) | – | – | – | 3.1 ng/mL (≈ 0.0125 µM)
C[C@H]1c2cccc(O)c2C(=O)C2=C(O)[C@]3(O)C(=O)C(C(N)=O)=C(O)[C@@H](N(C)C)[C@@H]3[C@@H](O)[C@@H]21.O [DOXYCYCLINE] | 2410 ng/mL | 1860 ng/mL | 1850 ng/mL | 2130 ng/mL | 483 ng/mL | 814 ng/mL | 1180 ng/mL | 2370 ng/mL | 2280 ng/mL | 857 ng/mL
O[C@@H](c1cc(C(F)(F)F)nc2c(C(F)(F)F)cccc12)[C@H]1CCCCN1 [MEFLOQUINE] | 16.2 ng/mL (≈ 0.0428 µM) | 17.4 ng/mL (≈ 0.046 µM) | 16 ng/mL (≈ 0.0423 µM) | 9.7 ng/mL (≈ 0.0256 µM) | – | 2.3 ng/mL (≈ 0.00608 µM) | 43.7 ng/mL (≈ 0.116 µM) | 19.9 ng/mL (≈ 0.0526 µM) | 8.9 ng/mL (≈ 0.0235 µM) | 32.8 ng/mL (≈ 0.0867 µM)
C=CC1CN2CC[C@H]1C[C@H]2[C@H](O)c1ccnc2ccc(OC)cc12 (single isomer, unassigned) [QUININE] | 167 ng/mL (≈ 0.516 µM) | 162 ng/mL (≈ 0.5 µM) | 11.9 ng/mL (≈ 0.0367 µM) | – | 5 ng/mL (≈ 0.0154 µM) | 36 ng/mL (≈ 0.111 µM) | 15.8 ng/mL (≈ 0.0487 µM) | 11.3 ng/mL (≈ 0.0348 µM) | 128 ng/mL (≈ 0.396 µM) | 14.9 ng/mL (≈ 0.0459 µM)
CCc1nc(N)nc(N)c1-c1ccc(Cl)cc1 [PYRIMETHAMINE] | – | – | 0.4 ng/mL (≈ 0.00161 µM) | 37.6 ng/mL (≈ 0.151 µM) | 0.1 ng/mL (≈ 0.000402 µM) | 11.9 ng/mL (≈ 0.0478 µM) | – | – | – | 0.5 ng/mL (≈ 0.00201 µM)
COc1ncnc(NS(=O)(=O)c2ccc(N)cc2)c1OC [SULFADOXINE] | – | 1640 ng/mL (≈ 5.29 µM) | 2.4 ng/mL (≈ 0.00773 µM) | 2420 ng/mL (≈ 7.79 µM) | 16 ng/mL (≈ 0.0516 µM) | 1110 ng/mL (≈ 3.59 µM) | – | – | – | 10.5 ng/mL (≈ 0.0338 µM)
